We go through nine molecules from ChEMBL document CHEMBL1140279, “Synthesis and antimalarial evaluation of new N1-(7-chloro-4-quinolyl)-1,4-bis(3-aminopropyl)piperazine derivatives” (Bioorg Med Chem Lett, 2005).

For assay [1], the system named is MRC5. The assay is described as follows: Ratio of CC50/IC50 was determined. Type of assay: functional, Homo sapiens. The method in brief: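 Selectivity index taken as the ratio of CC50 on MRC-5 human diploid embryonic lung cells (colorimetric MTT assay) to IC50 for growth inhibition of the chloroquine-resistant Plasmodium falciparum strain FcB1. The IC50s come from triplicate experiments and are reported with standard error.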

The test system of assay [2] is MRC5. Briefly: Cytotoxic concentration of compound of compound […] MRC-5 cells (human diploid embryonic lung cell line). The format is functional. The method in brief:
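Cytotoxicity measured on MRC-5 human diploid embryonic lung cells with a colorimetric MTT assay, giving the CC50.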

A further assay concerns Plasmodium falciparum. Briefly: Antimalarial activity as growth inhibition of chloroquine-resistant Plasmodium falciparum FcB1. The format is functional, organism-based. The method in brief:
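Parasite growth inhibition assay on the chloroquine-resistant P. falciparum FcB1 strain. IC50 values are derived from triplicate experiments and reported with standard error.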

Molecules are shown by their SMILES. Some results are limits rather than exact numbers.

For the molecule `O=C(O)CCC(=O)N(CCCN1CCN(CCCNc2ccnc3cc(Cl)ccc23)CC1)CC1CC1`, the Ratio in the assay on MRC5 [1] is reported as more than 23. In addition, the CC50 (in general, the concentration giving 50% cytotoxicity) in the assay on MRC5 [2] was more than 32 µM.
Consider `O=C(CCCO)N(CCCN1CCN(CCCNc2ccnc3cc(Cl)ccc23)CC1)CC1CC1`, for which the Ratio in the assay on MRC5 [1] turned out to be 122. Moreover, it took 0.172 µM to reach half-maximal inhibition with Plasmodium falciparum (IC50). The molecule also registered a CC50 with MRC5 [2] of 21 µM.
As to `NCCC(=O)N(CCCN1CCN(CCCNc2ccnc3cc(Cl)ccc23)CC1)CC1CC1`, in the assay on MRC5 [1], the Ratio is given as more than 80. The 50% cytotoxic concentration (CC50) with MRC5 [2] is more than 32 µM.
For the molecule `NCCCN(CCCN1CCN(CCCNc2ccnc3cc(Cl)ccc23)CC1)CC1CC1`, the Ratio in the assay on MRC5 [1] is listed as more than 210. Moreover, it took 0.152 µM to reach half-maximal inhibition in the assay on Plasmodium falciparum (IC50). Moreover, the CC50 with MRC5 [2] was more than 32 µM.
With `N#CCCCCN(CCCN1CCN(CCCNc2ccnc3cc(Cl)ccc23)CC1)CC1CC1`, the Ratio in the assay on MRC5 [1] is given as 404. Further, the IC50 (as a rule, the midpoint of a concentration-inhibition curve) in the assay on Plasmodium falciparum amounted to 0.0099 µM. This molecule also had a CC50 with MRC5 [2] of 4 µM.
The corresponding values for `CC(C)(C)OC(=O)NCCCN(CCCN1CCN(CCCNc2ccnc3cc(Cl)ccc23)CC1)CC1CC1` are 317, 0.0126 µM and 4 µM.
As for `CC(C)(C)OC(=O)NCCC(=O)N(CCCN1CCN(CCCNc2ccnc3cc(Cl)ccc23)CC1)CC1CC1`, the Ratio in the assay on MRC5 [1] was 116. In the assay with Plasmodium falciparum, the IC50 is 0.0342 µM. Also, the CC50 with MRC5 [2] was 4 µM.
`NC(=O)CCC(=O)N(CCCN1CCN(CCCNc2ccnc3cc(Cl)ccc23)CC1)CC1CC1` came in with a concentration for half-maximal inhibition (IC50) in the assay on Plasmodium falciparum of less than 1 µM. In the assay on MRC5 [2], the cytotoxic concentration (CC50) was more than 32 µM.
As to `O=C(C1CC1)N(CCCN1CCN(CCCNc2ccnc3cc(Cl)ccc23)CC1)CC1CC1`, the Ratio in the assay with MRC5 [1] is recorded as 2076. This molecule showed an IC50 with Plasmodium falciparum of 0.0065 µM. Further, the midpoint of cytotoxicity with MRC5 [2], the CC50, lay at 13.5 µM.
